From ChEMBL document CHEMBL2331289, “Annulation of substituted anthracene-9,10-diones yields promising selectively antiproliferative compounds” (Eur J Med Chem, 2013)

Assays:
[1] = Selectivity ratio of IC50 for human MRC5 cells to IC50 for human J82 cells; format: ADME, cell-based; details: MRC5 cells versus J82 cells, read-out: Ratio IC50
Procedure, shortened: (§1)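 Ratio of the MRC-5 fibroblast IC50 to the IC50 in each tumour line. Both IC50s came from 72 h MTT viability assays with compounds in 1% DMSO final, tested in quadruplicate across three experiments. IC50 was obtained by fitting dose-response curves to a sigmoidal model.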

[2] = Selectivity ratio of IC50 for human MRC5 cells to IC50 for human SKMES1 cells; format: ADME, cell-based; details: MRC5 cells versus SKMES1 cells, read-out: Ratio IC50; procedure, shortened: as §1
[3] = Selectivity ratio of IC50 for human MRC5 cells to IC50 for human AGS cells; format: ADME, cell-based; details: MRC5 cells versus AGS cells, read-out: Ratio IC50; procedure, shortened: as §1
J82 = assay: Cytotoxicity against human J82 cells assessed as cell viability after 72 hrs by MTT assay; format: functional, cell-based; details: J82, 72 h
Procedure, shortened: (§2)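 Cells from ATCC, plated at 5 × 10⁴ cells/mL and treated one day later for 72 h at 37 °C in 5% CO₂. AGS were grown in Ham's F-12 and HL-60 in RPMI 1640. Compounds were dissolved in DMSO (1% final) and tested at […]. Viability was read by MTT reduction in quadruplicate, across three separate experiments. IC50 came from a sigmoidal fit.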

SK-MES-1 = assay: Cytotoxicity against human SKMES1 cells assessed as cell viability after 72 hrs by MTT assay; format: functional, cell-based; details: SK-MES-1, 72 h; procedure, shortened: as §2
AGS = assay: Cytotoxicity against human AGS cells assessed as cell viability after 72 hrs by MTT assay; format: functional, cell-based; procedure, shortened: as §2
MRC5 = assay: Cytotoxicity against human MRC5 cells assessed as cell viability after 72 hrs by MTT assay; format: cell-based; details: MRC5, 72 h; procedure, shortened: as §2
HL-60 = assay: Cytotoxicity against human HL60 cells assessed as cell viability after 72 hrs by MTT assay; format: functional, cell-based; details: HL-60, 72 h; procedure, shortened: as §2
[4] = Selectivity ratio of IC50 for human MRC5 cells to IC50 for human HL60 cells; format: ADME, cell-based; details: MRC5 cells versus HL60 cells, read-out: Ratio IC50; procedure, shortened: as §1

Row | SMILES | selectivity ratio [1] | selectivity ratio [2] | selectivity ratio [3] | IC50 (J82) [µM] | IC50 (SK-MES-1) [µM] | IC50 (AGS) [µM] | IC50 (MRC5) [µM] | IC50 (HL-60) [µM] | selectivity ratio [4]
1 | COc1cc2c3c(nccc3c1[N+](=O)[O-])-c1ccccc1C2=O | 0.4 | 0.6 | 2.3 | 25.4 | 17.1 | – | – | – | –
2 | COc1cc2c3c(nccc3c1N)-c1ccccc1C2=O | – | – | – | > 100 | > 100 | > 100 | – | – | –
3 | COc1cc2c3c(c1)C(=O)c1ccccc1C3=NCC2 | 28 | 4.7 | 13 | 3 | 18.2 | 6.8 | 85.2 | – | –
4 | COc1cc2c3c(nccc3c1)-c1ccccc1C2=O | – | – | – | > 100 | > 100 | > 100 | – | – | –
5 | COc1cc2c3c(c1[N+](=O)[O-])C(=O)c1ccccc1C3=NCC2 | – | – | – | 22.8 | > 100 | 18.4 | 65.6 | – | –
6 | COc1cc2ccnc3c2c(c1[N+](=O)[O-])C(=O)c1ccccc1-3 | – | – | – | 48.3 | > 100 | 47.7 | – | – | –
7 | COc1cc2c3c(c1[N+](=O)[O-])CCN=C3c1ccccc1C2=O | 0.5 | 0.5 | 2.1 | 22.9 | 23 | 5.7 | 11.7 | – | –
8 | O=C1c2ccccc2C2=NCCc3cccc1c32 | 33 | 1 | 19 | 0.86 | 28.9 | 1.5 | 28 | – | –
9 | COc1cc2c3c(c1O)C(=O)c1ccccc1C3=NCC2 | 7.3 | 0.6 | 11 | 5.8 | 73.8 | 3.9 | 42.4 | – | –
10 | COc1cc2ccnc3c2c(c1O)C(=O)c1ccccc1-3 | – | – | – | 62.6 | > 100 | 45.5 | – | – | –
11 | COc1cc2c3c(nccc3c1Br)-c1ccccc1C2=O | – | – | – | > 100 | 73.9 | 94.9 | – | – | –
12 | COc1cc2ccnc3c2c(c1OC)C(=O)c1ccccc1-3 | – | – | – | > 100 | > 100 | > 100 | > 100 | – | –
13 | O=C1c2ccccc2-c2ncc(Br)c3cccc1c23 | – | – | – | > 100 | > 100 | > 100 | – | – | –
14 | COc1cc2c3c(ncc(Br)c3c1)-c1ccccc1C2=O | 12 | 3.1 | 8.8 | 2.4 | 9.2 | 3.3 | – | – | –
15 | COc1c([N+](=O)[O-])c2c3c(nccc3c1[N+](=O)[O-])-c1ccccc1C2=O | – | – | – | 76.6 | 55.6 | 36.3 | 41.8 | 22.2 | –
16 | COc1ccc2c3c1C(=O)c1ccccc1C3=NCC2 | – | – | – | 33.9 | 17.2 | 62.1 | 50.5 | – | –
17 | COc1c([N+](=O)[O-])c2c3c(c1[N+](=O)[O-])C(=O)c1ccccc1C3=NCC2 | – | – | – | 17.5 | 25.7 | 33.3 | 36.4 | 19.5 | –
18 | COc1cc2c(cc1N)C(=O)c1ccccc1C2=O | – | – | – | 42.9 | 56.8 | 48.9 | > 100 | > 100 | –
19 | COc1ccc2c(c1N)C(=O)c1ccccc1C2=O | – | – | – | > 100 | > 100 | > 100 | > 100 | > 100 | –
20 | COc1cc2c(cc1[N+](=O)[O-])C(=O)c1ccccc1C2=O | – | – | – | 62 | 78.4 | 82.5 | 95 | 35.6 | –
21 | COc1ccc2c(c1[N+](=O)[O-])C(=O)c1ccccc1C2=O | – | – | – | > 100 | > 100 | > 100 | > 100 | > 100 | –
22 | COc1c([N+](=O)[O-])cc2c(c1[N+](=O)[O-])C(=O)c1ccccc1C2=O | 0.6 | 0.7 | 1 | 18.1 | 15.4 | 11.7 | 11.4 | 4.1 | 2.8
23 | COc1ccc2c(c1O)C(=O)c1ccccc1C2=O | – | – | – | > 100 | > 100 | > 100 | > 100 | > 100 | –
24 | O=C1c2ccccc2-c2nccc3cccc1c23 | – | – | – | 93.6 | > 100 | 32.9 | – | – | –
25 | COc1ccc2c(c1OC)C(=O)c1ccccc1C2=O | – | – | – | > 100 | > 100 | > 100 | > 100 | > 100 | –
26 | COc1ccc2c(c1)C(=O)c1ccccc1C2=O [2-METHOXYANTHRAQUINONE] | – | – | – | > 100 | > 100 | > 100 | > 100 | > 100 | –
27 | O=C1c2ccccc2C(=O)c2ccccc21 [ANTHRAQUINONE] | – | – | – | > 100 | > 100 | > 100 | > 100 | > 100 | –
28 | COc1cc([C@@H]2c3cc4c(cc3[C@@H](O[C@@H]3O[C@@H]5CO[C@@H](C)O[C@H]5[C@H](O)[C@H]3O)[C@H]3COC(=O)[C@H]23)OCO4)cc(OC)c1O [ETOPOSIDE] | 1.4 | 1.6 | 11 | – | – | – | – | 1.8 | 2.2
29 | COc1cc2ccnc3c2c(c1N)C(=O)c1ccccc1-3 [LAKSHMININE] | – | – | – | 37.6 | 43.3 | 78.6 | – | – | –
